# Measured values pooled from the literature.
# Lines come from different studies, so protocols differ.
SMILES,target or system,test,system,setting,measurement,result
O=C(/C=C/c1cccc(C(=O)NO)c1)NO,OCI-Ly1,"cell growth or viability, ATP luminescence",,"1 µM, 5 days",viability,72.5%
O=C(NC1CCCCC1)c1ccc(-c2nc3ccc4[nH]ncc4c3c3c2CCCC3)cc1,K562,"cell growth or viability, resazurin",,72 h,GI50,> 10 µM
Cc1ccc2[nH]nc(-c3nnc(Nc4ccc([N+](=O)[O-])cc4)s3)c2c1,Staphylococcus epidermidis,microbial growth,ATCC12228,,MIC,135 µg/mL
CC[C@H]1OC(=O)[C@H](C)[C@@H](O[C@H]2C[C@@](C)(OC)[C@@H](O)[C@H](C)O2)[C@H](C)[C@@H](O[C@@H]2O[C@H](C)C[C@H](N(C)C)[C@H]2O)[C@](C)(O)C[C@@H](C)/C(=N\OCOCCOC)[C@H](C)[C@@H](O)[C@]1(C)O,Staphylococcus epidermidis,microbial growth,,clinical isolate,MIC90,64 µg/mL
CCCCCCCCCCCCCCCCCCOc1cccc(CC(=O)OCC[N+]2(C)CCCCC2)c1,HOP-92,"cell growth or viability, SRB",,10 µM,inhibition,19%
Cc1ccc2[nH]nc(-c3nnc(Nc4ccc(O)cc4)s3)c2c1,Staphylococcus epidermidis,microbial growth,ATCC12228,,MIC,140 µg/mL
COc1c(N2C[C@@H]3CCCN[C@@H]3C2)c(F)cc2c(=O)c(C(=O)O)cn(C3CC3)c12,Staphylococcus epidermidis,"microbial growth, broth dilution",,clinical isolate,MIC90,2 µg/mL
CCCCCCCCCCCCCCCCCCOc1ccc(CC(=O)OCC[N+](CC)(CC)CC)cc1,HOP-62,"cell growth or viability, SRB",,10 µM,inhibition,2.95%
CN(C)CCNC(=O)c1ccc(-c2nc3ccc4[nH]ncc4c3c3c2CCCC3)c(F)c1,K562,"cell growth or viability, resazurin",,72 h,GI50,1.1 µM
O=C(CCCCCCC(=O)Nc1ccccc1)NO,OCI-Ly1,"cell growth or viability, ATP luminescence",,"1 µM, 5 days",viability,50.5%
CCc1nc(C(N)=O)c(Nc2ccc(N3CCC(N4CCN(C)CC4)CC3)c(OC)c2)nc1NC1CCOCC1,K562,"cell growth or viability, resazurin",,72 h,GI50,2.3 µM
CC1(C)S[C@@H]2[C@H](NC(=O)[C@H](N)c3ccccc3)C(=O)N2[C@H]1C(=O)O,Staphylococcus epidermidis,microbial growth,MRSE,clinical isolate,MIC90,> 128 µg/mL
Cc1ccc2[nH]nc(-c3nnc(Nc4ccc(C(F)(F)F)cc4)s3)c2c1,Staphylococcus epidermidis,microbial growth,ATCC12228,,MIC,123 µg/mL
CN(C)CCN(C)C(=O)c1ccc(-c2nc3ccc4[nH]ncc4c3c3c2CCCCC3)nc1,K562,"cell growth or viability, resazurin",,72 h,GI50,> 10 µM
O=C(CCCCCCSc1ccc2ccccc2c1)NO,OCI-Ly1,"cell growth or viability, ATP luminescence",,"1 µM, 5 days",viability,154%
O=C(NCCc1ccccn1)c1ccc(-c2nc3ccc4[nH]ncc4c3c3c2CCCC3)cc1,K562,"cell growth or viability, resazurin",,72 h,GI50,8.4 µM
CCCCCCCCCCCCCCCCCCOc1cccc(CC(=O)OCC[N+](C)(C)C)c1,HOP-92,"cell growth or viability, SRB",,10 µM,inhibition,12.2%
CN(C)CCNC(=O)c1ccc(-c2nc3ccc4[nH]ncc4c3c3c2CCCC3)s1,K562,"cell growth or viability, resazurin",,72 h,GI50,0.805 µM
CCCCCCCCCCCCCCCCCCOc1cccc(CC(=O)OCC[N+](CC)(CC)CC)c1,HOP-92,"cell growth or viability, SRB",,10 µM,inhibition,47.7%
O=C(NO)c1ccc(CC(=O)N(CCO)c2ccccc2)cc1,OCI-Ly1,"cell growth or viability, ATP luminescence",,"0.5 µM, 5 days",viability,93.8%
Cc1cc(Nc2nnc(-c3n[nH]c4ccc(C)cc34)s2)cc([N+](=O)[O-])c1,Staphylococcus epidermidis,microbial growth,ATCC12228,,MIC,208 µg/mL
CCCCCCCCCCCCCCCCCCOCC(COP(=O)([O-])OCC[N+](C)(C)C)OC (stereo not drawn),HOP-92,"cell growth or viability, SRB",,10 µM,inhibition,40.1%
CN(C)CCNC(=O)c1ccc(-c2nc3ccc4[nH]ncc4c3c3c2CC(F)(F)CC3)cc1,K562,"cell growth or viability, resazurin",,72 h,GI50,3.1 µM
O=C(Nc1cccc(Br)c1)c1cccc(S(=O)(=O)N2CCCCCC2)c1,OCI-Ly1,"cell growth or viability, ATP luminescence",,"0.5 µM, 5 days",viability,157%
CCCCCCCCCCCCCCCCCCOc1ccccc1CC(=O)OCCC[N+](C)(C)C,HOP-92,"cell growth or viability, SRB",,10 µM,inhibition,60.4%
CC[C@H]1OC(=O)[C@H](C)[C@@H](O[C@H]2C[C@@](C)(OC)[C@@H](O)[C@H](C)O2)[C@H](C)[C@@H](O[C@@H]2O[C@H](C)C[C@H](N(C)C)[C@H]2O)[C@](C)(O)C[C@@H](C)CN(C)[C@H](C)[C@@H](O)[C@]1(C)O,Staphylococcus epidermidis,microbial growth,ATCC12228,,MIC,< 98 µg/mL
CCCCCCCCCCCCCCCCCCOc1cccc(CC(=O)OCC[N+]2(C)CCOCC2)c1,HOP-92,"cell growth or viability, SRB",,10 µM,inhibition,13.9%
CN[C@H](CC(C)C)C(=O)N[C@H]1C(=O)N[C@@H](CC(N)=O)C(=O)N[C@H]2C(=O)N[C@H]3C(=O)N[C@H](C(=O)N[C@H](C(=O)O)c4cc(O)cc(O)c4-c4cc3ccc4O)[C@H](O)c3ccc(c(Cl)c3)Oc3cc2cc(c3O[C@@H]2O[C@H](CO)[C@@H](O)[C@H](O)[C@H]2O[C@H]2C[C@](C)(N)[C@H](O)[C@H](C)O2)Oc2ccc(cc2Cl)[C@H]1O,Staphylococcus epidermidis,microbial growth,,clinical isolate,MIC50,0.5 µg/mL
CC(=O)OC[C@H]1O[C@@H](n2cnc(N)nc2=O)[C@H](OC(C)=O)[C@@H]1OC(C)=O,OCI-Ly1,"cell growth or viability, ATP luminescence",,"1 µM, 5 days",viability,153%
CCCCCCCCCCCCCCCCCCOc1cccc(CC(=O)OCC[N+]2(C)CCCC2)c1,HOP-92,"cell growth or viability, SRB",,10 µM,inhibition,30%
O=C(Nc1ccc(Cl)cc1)C1CCCN(C(=O)c2cc(C(F)(F)F)cc(C(F)(F)F)c2)C1 (racemic),OCI-Ly1,"cell growth or viability, ATP luminescence",,"0.5 µM, 5 days",viability,137%
O=C(Nc1nccs1)c1ccc(-c2nc3ccc4[nH]ncc4c3c3c2CCCC3)cc1,K562,"cell growth or viability, resazurin",,72 h,GI50,> 10 µM
CC(=O)NC[C@H]1CN(c2ccc(N3CCOCC3)c(F)c2)C(=O)O1,Staphylococcus epidermidis,microbial growth,MRSE,clinical isolate,MIC90,2 µg/mL
Cc1cc(O)cc(Nc2nnc(-c3n[nH]c4ccc(C)cc34)s2)c1,Staphylococcus epidermidis,microbial growth,ATCC12228,,MIC,201 µg/mL
C=C[C@]1(C)C[C@@H](OC(=O)CS[C@@H]2C[C@H]3CC[C@@H](C2)N3C)[C@]2(C)[C@H](C)CC[C@]3(CCC(=O)[C@H]32)[C@@H](C)[C@@H]1O,Staphylococcus epidermidis,microbial growth,,clinical isolate,MIC50,0.0312 µg/mL
Cc1c2c(nn1C)CSCc1cc(n(C)n1)CSc1cc(c3ccccc3c1)OCCCc1c(C(=O)O)n(C)c3c-2c(Cl)ccc13,Staphylococcus epidermidis,"microbial growth, broth dilution",,clinical isolate,MIC90,12.5 µM
